Active and inactive are the calls of the source. No cut-off for these calls is given here.
B1: Lipopolysaccharide heptosyltransferase 1 (Escherichia coli (strain K12)), P24173 (protein)
chain: MRVLIVKTSSMGDVLHTLPALTDAQQAIPGIKFDWVVEEGFAQIPSWHAAVERVIPVAIRRWRKAWFSAPIKAERKAFREALQAENYDAVIDAQGLVKSAALVTRLAHGVKHGMDWQTAREPLASLFYNRKHHIAKQQHAVERTRELFAKSLGYSKPQTQGDYAIAQHFLTNLPTDAGEYAVFLHATTRDDKHWPEEHWRELIGLLADSGIRIKLPWGAPHEEERAKRLAEGFAYVEVLPKMSLEGVARVLAGAKFVVSVDTGLSHLTAALDRPNITVYGPTDPGLIGGYGKNQMVCRAPRENLINLNSQAVLEKLSSL

What was measured:
[1] = biological target: T1, Lipopolysaccharide heptosyltransferase 1 (Escherichia coli (strain K12)) (UniProt P24173); assay: Substrate activity at Escherichia coli Heptosyltransferase I assessed as ADP release at 100 uM using phospho(enol)pyruvate and NADH by pyruvate kinase and LDH based ADP/NADH coupling assay
T1 sequence (whole entry): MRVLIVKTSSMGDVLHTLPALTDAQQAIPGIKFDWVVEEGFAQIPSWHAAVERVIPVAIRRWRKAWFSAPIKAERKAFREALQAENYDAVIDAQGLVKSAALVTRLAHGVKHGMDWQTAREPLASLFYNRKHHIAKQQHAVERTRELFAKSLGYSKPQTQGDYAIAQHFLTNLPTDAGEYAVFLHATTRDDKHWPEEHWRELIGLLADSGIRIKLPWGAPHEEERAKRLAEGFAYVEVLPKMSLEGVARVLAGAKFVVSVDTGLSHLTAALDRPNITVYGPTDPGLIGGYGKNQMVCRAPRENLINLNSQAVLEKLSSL
How it was run: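 Screening for acceptor-substrate (nucleophile) use by HepI. Each compound replaces the normal Kdo2-Lipid A-type acceptor. ADP-heptose is the heptose donor. Free glucose and galactose and their α- and β-methyl glycosides were screened the same way before the synthesized compounds.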

[2] = biological target: T1, Lipopolysaccharide heptosyltransferase 1 (Escherichia coli (strain K12)); assay: Inhibition of Escherichia coli Heptosyltransferase I assessed as reduction in ADP release at 1 mM using ODLA and ADP-heptose substrates in presence of phospho(enol)pyruvate and NADH by pyruvate kinase and LDH based ADP/NADH coupling assay
[3] = biological target: T2, Lipopolysaccharide heptosyltransferase 1 (Escherichia coli (strain K12), UniProt P24173); assay: Inhibition of Escherichia coli Heptosyltransferase I assessed as reduction in ADP release using ODLA and ADP-heptose substrates in presence of phospho(enol)pyruvate and NADH by pyruvate kinase and LDH based ADP/NADH coupling assay
T2 sequence (P24173 whole entry): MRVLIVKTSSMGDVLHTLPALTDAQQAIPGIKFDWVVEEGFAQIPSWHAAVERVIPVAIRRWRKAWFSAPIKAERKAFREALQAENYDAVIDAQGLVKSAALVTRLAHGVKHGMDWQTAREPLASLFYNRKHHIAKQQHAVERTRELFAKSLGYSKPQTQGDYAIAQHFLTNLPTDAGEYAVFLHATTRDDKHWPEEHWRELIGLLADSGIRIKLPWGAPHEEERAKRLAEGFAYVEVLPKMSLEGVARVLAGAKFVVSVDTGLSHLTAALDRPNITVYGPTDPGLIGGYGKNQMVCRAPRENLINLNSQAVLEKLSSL

[4] = compound: CCCC/C=C/CO[C@@H]1O[C@H](CO)[C@@H](O)[C@H](O)[C@H]1O; assay: (§1) Noncompetitive mixed type inhibition of Escherichia coli Heptosyltransferase I assessed as reduction in ADP release by measuring ADP-heptose Km at 100 uM using ODLA and ADP-heptose substrates in presence of phospho(enol)pyruvate and NADH by pyruvate kinase and LDH dependent ADP/NADH coupling assay based Lineweaver-Burk plot
[5] = compound: CCCC/C=C/CO[C@@H]1O[C@H](CO)[C@@H](O)[C@H](O)[C@H]1O; assay: as §1, with “Noncompetitive” for “Noncompetitive mixed type”, “ODLA Kcat” for “ADP-heptose Km”
[6] = compound: CCCC/C=C/CO[C@@H]1O[C@H](CO)[C@@H](O)[C@H](O)[C@H]1O; assay: as §1, with “Kcat” for “Km”, “10” for “100”
[7] = compound: CCCC/C=C/CO[C@@H]1O[C@H](CO)[C@@H](O)[C@H](O)[C@H]1O; assay: as §1, with “Noncompetitive” for “Noncompetitive mixed type”, “measuring ODLA” for “measuring ADP-heptose”, “at 1000” for “at 100”
[8] = compound: CCCC/C=C/CO[C@@H]1O[C@H](CO)[C@@H](O)[C@H](O)[C@H]1O; assay: as §1, with “Kcat” for “Km”
[9] = compound: CCCC/C=C/CO[C@@H]1O[C@H](CO)[C@@H](O)[C@H](O)[C@H]1O; assay: as §1, with “Noncompetitive” for “Noncompetitive mixed type”, “measuring ODLA” for “measuring ADP-heptose”
[10] = compound: CCCC/C=C/CO[C@@H]1O[C@H](CO)[C@@H](O)[C@H](O)[C@H]1O; assay: as §1, with “Noncompetitive” for “Noncompetitive mixed type”, “ODLA Kcat” for “ADP-heptose Km”, “10” for “100”
[11] = compound: CCCC/C=C/CO[C@@H]1O[C@H](CO)[C@@H](O)[C@H](O)[C@H]1O; assay: as §1, with “10” for “100”
[12] = compound: CCCC/C=C/CO[C@@H]1O[C@H](CO)[C@@H](O)[C@H](O)[C@H]1O; assay: as §1, with “Noncompetitive” for “Noncompetitive mixed type”, “measuring ODLA” for “measuring ADP-heptose”, “at 10” for “at 100”
[13] = compound: CCCC/C=C/CO[C@@H]1O[C@H](CO)[C@@H](O)[C@H](O)[C@H]1O; assay: as §1, with “1000” for “100”
[14] = compound: CCCC/C=C/CO[C@@H]1O[C@H](CO)[C@@H](O)[C@H](O)[C@H]1O; assay: as §1, with “Kcat” for “Km”, “1000” for “100”
[15] = compound: CCCC/C=C/CO[C@@H]1O[C@H](CO)[C@@H](O)[C@H](O)[C@H]1O; assay: as §1, with “Noncompetitive” for “Noncompetitive mixed type”, “ODLA Kcat” for “ADP-heptose Km”, “1000” for “100”

Row | Molecule | Activity [1] | inhibition [2] | Ki [3] [µM] | further results
1 | CCCCCC/C=C/CO[C@@H]1O[C@H](CO)[C@H](O)[C@H](O)[C@H]1O | inactive | 6.3% | – | –
2 | CCCCCC/C=C/CO[C@@H]1O[C@H](CO)[C@@H](O)[C@H](O)[C@H]1O | inactive | 4.2% | – | –
3 | C=CCO[C@@H]1O[C@H](CO)[C@@H](O)[C@H](O)[C@H]1O | inactive | 19.6% | 650 | –
4 | CCCCCC/C=C/CO[C@H]1O[C@H](CO)[C@H](O)[C@H](O)[C@H]1O | inactive | 8.8% | – | –
5 | CO[C@@H]1O[C@H](CO)[C@H](O)[C@H](O)[C@H]1O | inactive | 7% | – | –
6 | CCCCC/C=C/CO[C@@H]1O[C@H](CO)[C@H](O)[C@H](O)[C@H]1O | inactive | 7.8% | – | –
7 | CCCCCC/C=C/CO[C@H]1O[C@H](CO)[C@@H](O)[C@H](O)[C@H]1O | inactive | 16.7% | – | –
8 | CCCCCCCC/C=C/CO[C@@H]1O[C@H](CO)[C@H](O)[C@H](O)[C@H]1O | inactive | 5% | – | –
9 | CCCCCCCC/C=C/CO[C@H]1O[C@H](CO)[C@H](O)[C@H](O)[C@H]1O | inactive | inactive | – | –
10 | CO[C@H]1O[C@H](CO)[C@H](O)[C@H](O)[C@H]1O | inactive | 8.8% | – | –
11 | CCCCCCCC/C=C/CO[C@@H]1O[C@H](CO)[C@@H](O)[C@H](O)[C@H]1O | inactive | 23.4% | 520 | –
12 | CO[C@@H]1O[C@H](CO)[C@@H](O)[C@H](O)[C@H]1O | inactive | 19.5% | 680 | –
13 | OC[C@H]1OC(O)[C@H](O)[C@@H](O)[C@@H]1O (stereo partly specified) [DEXTROSE] | inactive | – | 280 | –
14 | CCCC/C=C/CO[C@@H]1O[C@H](CO)[C@@H](O)[C@H](O)[C@H]1O | inactive | 29.7% | 340 | –
15 | C=CCO[C@@H]1O[C@H](CO)[C@H](O)[C@H](O)[C@H]1O | inactive | 10% | – | –
16 | CCCCC/C=C/CO[C@@H]1O[C@H](CO)[C@@H](O)[C@H](O)[C@H]1O | inactive | 11.9% | – | –
17 | CCCCCCCCO[C@@H]1O[C@H](CO)[C@@H](O)[C@H](O)[C@H]1O | inactive | 8.3% | – | –
18 | CO[C@H]1O[C@H](CO)[C@@H](O)[C@H](O)[C@H]1O | inactive | 27.8% | 370 | –
19 | O=C[C@H](O)[C@@H](O)[C@@H](O)[C@H](O)CO [GALACTOSE] | inactive | 28.5% | 500 | –
20 | CCCC/C=C/CO[C@@H]1O[C@H](CO)[C@H](O)[C@H](O)[C@H]1O | inactive | 22.6% | 570 | –
21 | CCCCCCCC/C=C/CO[C@H]1O[C@H](CO)[C@@H](O)[C@H](O)[C@H]1O | inactive | inactive | – | –
22 | B1 | – | – | – | Km [4]: 135 µM; kcat [5]: 1.3 s⁻¹; kcat [6]: 2.8 s⁻¹; Km [7]: 65 µM; kcat [8]: 1.6 s⁻¹; Km [9]: 108 µM; kcat [10]: 1.4 s⁻¹; Km [11]: 277 µM; Km [12]: 114 µM; Km [13]: 38 µM; kcat [14]: 0.76 s⁻¹; kcat [15]: 0.9 s⁻¹
